High-throughput results from PubChem BioAssay.
Shown are actives, neighbours in structure and some others; about 2.3% of the full set was active somewhere.
TRPC6 act: activators of mouse TRPC6 channel | Q61143 | HEK293-TRPC6 membrane potential dye fluorescence; stronger effect = higher value | B-score at 10 µM | actives 0.13% (n = 310,000) | AID 2550;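 active = B-score of the integrated fluorescence ratio above library mean plus 3 SD, and starting fluorescence ratio within library mean plus 5 SD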;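 also: higher score means more depolarization so channel activation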
TRPC4 block: blocks the mouse TRPC4 cation channel; B-score at 10 µM; HEK293 TRPC4beta/mu-opioid, DAMGO-evoked Fluo4 calcium flux; stronger effect = lower value; Q9QUQ5; actives 0.39% (n = 300,000);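 active = B-score over 3 SD under the library average, no early fluorescence shift, positive overall ratio signal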
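System: stable TRPC4beta/mu-opioid receptor HEK293 cells; Dosing: single-point compound dosing; Measured by: Fluo4 Ca2+ flux fluorescence; Read-out basis: per-well B score of integrated baseline-normalized Fluo4 ratio.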
TRPC6 inhibitor: blocks the mouse TRPC6 cation channel; B-score at 10 µM; actives 1.1% (n = 310,000); AID 2553; HEK293-TRPC6, membrane potential dye, ACh-evoked depolarization; stronger effect = lower value; Q61143;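 active = B-score under library mean minus 3 SD, initial fluorescence not abnormally high, positive integrated signal ratio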;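 also: B-score derived from integrated fluorescence ratio over the kinetic read; more negative B-score means stronger inhibition of depolarization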
TRPC4 act: TRPC4 (mouse) channel activation; HEK293 TRPC4beta/mu-opioid, Fluo4 calcium fluorescence; stronger effect = higher value; B-score at 10 µM; actives 0.49% (n = 310,000); AID 2237;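 active = B-score above 5 SD of library B-scores, and initial fluorescence ratio not above library mean plus 5 SD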;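 also: positive B-score marks a calcium rise read as TRPC4 activation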
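Assay system: HEK293 stable line with TRPC4beta plus mu-opioid receptor; schedule: 45 min room-temperature Fluo4 loading, 110 s read; technique: kinetic Fluo4 calcium fluorescence; evaluation: integrated baseline-normalised fluorescence ratio, converted to per-well B score; controls: buffer (low) and maximal DAMGO (high)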
TRPC4 potent: allosterically enhances the mouse TRPC4 cation channel; HEK293 TRPC4beta/mu-opioid, DAMGO EC20, Fluo-4 Ca2+ flux; stronger effect = higher value; B-score at 10 µM; actives 0.42% (n = 310,000); AID 2227;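 active = B-score of calcium response area above 5 SD of library B-scores, with initial fluorescence ratio within 5 SD of library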;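 also: B-score of integrated fluorescence ratio over time as area under calcium response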
* = called active by the depositor; i = inactive; x = no result given.

SMILES | TRPC6 act | TRPC4 block | TRPC6 inhibitor | TRPC4 act | TRPC4 potent
CC(=O)Oc1c(C)cc(O)c2ccccc12 | i | i | i | i | 17*
CCN(CC)CCSc1nc(O)c(C(C)C)c(=O)[nH]1 | i | i | i | 80* | 12*
Cc1ccc(-n2c(SCC(=O)O)nc3sc4c(c3c2=O)C(C)CCC4)cc1 (centres undefined) | i | i | i | i | 11*
CN(CCOc1ccc(Br)cc1)CC(O)c1ccccc1 (centres undefined) | i | i | i | 149* | i
COCC(C)NC(C(=O)Nc1ccc(Cl)c([N+](=O)[O-])c1)c1ccccc1 (centres undefined) | i | -7* | i | i | i
c1ccc(CN2CCN(c3nc(NCc4ccco4)c4ccccc4n3)CC2)cc1 | i | i | i | i | i
O=C(/C=C/c1ccc(Cl)cc1Cl)N(Cc1ccccc1)C1CCS(=O)(=O)C1 (centres undefined) | i | i | i | i | i
Cc1cccc(C(=O)NNC(=S)NC(=O)c2cccs2)c1 | i | i | i | 212* | i
CCc1cccc(CC)c1NC(=S)NCC(c1cccnc1)N(C)C (centres undefined) | i | i | i | 79* | i
Cc1ccn2c(NC3CCCC3)c(-c3cccs3)nc2c1 | i | -6* | i | i | i
O=C(CCN1CCN(CCO)CC1)Nc1ccc(OCc2ccccc2)cc1 | i | i | i | i | i
O=CN1CCN(S(=O)(=O)c2ccc(S(=O)(=O)NC3CCCCC3)cc2)CC1 | i | i | i | i | i
Cc1ccc(N(C(=O)c2snc(C(N)=O)c2N)C(C(=O)NCC2CCCO2)c2ccc(C)o2)c(C)c1 (centres undefined) | i | -7* | i | i | i
Cc1cccc(C)c1OCc1cc(C(=O)N(C)CCc2ccccn2)no1 | i | i | i | i | i
O=C(O)c1cccc(-c2ccc(/C=N/Nc3ccc([N+](=O)[O-])cc3)o2)c1 | i | i | i | i | i
C=CCc1cc(Cl)ccc1OCCCNCCO | i | i | i | i | 14*
COc1ccc(CN(C(=O)c2snc(C(N)=O)c2N)C(CC(C)C)C(=O)NC2CCCCC2)cc1 (centres undefined) | i | -7* | i | i | i
CCCCCCc1cc2cc(-c3nnc(-c4cc(OC)c(OC)c(OC)c4)o3)c(=O)oc2cc1O | i | i | i | i | 40*
COc1ccc(/C=C(\C#N)C(=O)N2CCOCC2)cc1Br | i | i | i | i | 14*
COc1cccc(CNC(=O)[C@H](C)NC(=O)C2CCN(S(=O)(=O)c3ccccc3)CC2)c1 | i | i | i | i | i
Cc1ccc(C)c(-n2cc(CN3CCCN(C=O)CC3)c(-c3ccccc3)n2)c1 | i | i | i | 72* | i
COc1ccc(CN2CCN(Cc3ccccc3F)CC2)c(OC)c1 | i | -5* | i | i | i
Cc1ccccc1OCCCCCn1ccnc1 | i | i | i | 61* | i
Cc1ccc2c(C)c(C(=O)N3CCC(O)(c4ccccc4)CC3)oc2c1C | i | i | i | i | 13*
CCO[C@H]1OC(C(=O)N2CCOCC2)=C[C@@H](c2ccc(Br)cc2)[C@@H]1CCCO | i | i | i | i | i
SMILES | TRPC6 act | TRPC4 block | TRPC6 inhibitor | TRPC4 act | TRPC4 potent
CN(CCc1ccccn1)C(=O)Nc1ccc(Cl)cc1 | i | i | i | i | i
COc1ccc(S(=O)(=O)N2CCCCCC2)cc1NC(=O)c1ccccc1 | i | i | i | i | i
CCCCn1c(CN2CCN(c3cccc(Cl)c3)CC2)nc2c1c(=O)n(C)c(=O)n2C | i | i | i | i | i
COc1ccccc1NS(=O)(=O)c1ccc2oc(N)nc2c1 | i | i | i | i | i
COc1cc2c(=O)n(CC3CCCO3)c(=O)n(CC(=O)Nc3ccccc3)c2cc1OC (centres undefined) | i | i | i | i | i
COC(=O)c1ccc(N2CN=C(c3ccc(C)cc3)NC2=S)cc1 | i | i | i | i | i
COc1ccc(C2/C(=C(/O)c3ccccc3)C(=O)C(=O)N2CCO)cc1 (centres undefined) | i | i | i | i | i
Cc1cc(C)n(S(=O)(=O)c2ccc(C(C)(C)C)cc2)n1 | i | i | -6.6* | i | i
Cc1cc(N2CCC(C)CC2)nc(-c2ccccc2O)n1 | i | i | i | i | i
CCCCCOc1ccc2oc(=O)c3c(c2c1)CCCN3C(=O)CN1CCCC(C(=O)OCC)C1 (centres undefined) | i | i | i | i | 33*
Cc1cc(NC(=O)CSc2ccccn2)cc(NC(=O)CSc2ccccn2)c1 | i | i | i | i | i
Cc1cccc(NC(=O)c2cc3c(=O)n4ccccc4nc3s2)c1 | i | i | i | i | i
CCN1CCN(c2ccc(S(=O)(=O)N3CCCCC3)cc2NC(=O)/C=C/c2cccc(OC)c2OC)CC1 | i | i | i | i | i
O=C(C[n+]1ccc(/C=C/c2ccccc2)cc1)c1ccc2c(c1)OCCO2 | i | i | i | i | i
Cc1ccc2oc(=O)c3cnn(CC(=O)NC4CCN(Cc5ccccc5)CC4)c3c2c1 | i | i | i | 107* | i
O=C(O)CCC(=O)Nc1sc2c(c1C(=O)NC1CCCC1)CCCC2 | i | i | i | i | i
CC(C)[C@H](NC(=O)[C@@H]1CSC2c3ccccc3C(=O)N21)C(=O)N1CCCCC1 (some centres undefined) | i | i | i | i | i
CC(C(=O)O)N1C(=O)C2C3c4ccccc4C(c4ccccc43)[C@@H]2C1=O (some centres undefined) | i | i | i | i | i
COC(=O)c1cnc(N2CCCN(S(=O)(=O)c3ccc(C(F)(F)F)cc3)CC2)nc1C(F)(F)F | i | i | i | i | i
CCOC(=O)N1CCN(C(=O)C2CCC(=O)N(Cc3ccc(Cl)cc3)C2)CC1 (centres undefined) | i | i | i | i | i
Cc1cccc(C(=O)NC2CCN(CC(=O)Nc3ccccc3Cl)CC2)c1 | i | i | i | i | i
C=CCc1ccccc1OCC(O)CN1CCN(c2ccccc2F)CC1 (centres undefined) | i | i | i | i | i
CCCCN(C)CCCNC(=O)c1ccc2c(c1)NC(=O)C(N1CCOCC1)S2 (centres undefined) | i | i | i | i | 12*
O=C(NC(=S)Nc1ccccc1F)C1CCCCC1 | i | i | i | i | i
Clc1ccccc1CSc1nc2ccncc2[nH]1 | i | -6* | i | i | i
COc1cccc(CC(=O)OCC(=O)N(C)CC(=O)Nc2ccc(Cl)c(C(F)(F)F)c2)c1 | i | i | i | i | i
